In the library only some 1.8% were active in any assay of this set; here they are far more common.
Tn6 DDE FP: DD(E)-Tn6 binding inhibition, primary FP screen | P02675 | Fibrin DD(E) TRITC-Tn6 fluorescence polarization displacement | inhibition, % at 8.3 µM | actives 0.21% (n = 370,000);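 active = inhibition above a per-campaign cutoff: mean of compounds within control limits plus 3 SD, cut at about 15% in these data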;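 note: 0% = median of all compound wells on the plate and 100% = blocking peptide control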
HTRA1 inh: HTRA1 (human) protease inhibition | inhibition, % at 5.96 µM | Q92743 | recombinant HTRA1, FP-rhodamine activity-based probe, fluorescence polarization | actives 0.5% (n = 340,000); in the data active = inhibition above about 36%;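 note: 0% = enzyme with DMSO and 100% = wells lacking enzyme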
ABHD4 inh: inhibitors of mouse ABHD4; Q8VD66; purified mABHD4, FP-Rh probe fluorescence polarization; inhibition, % at 8.92 µM; actives 0.54% (n = 370,000);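 active = inhibition exceeding the mean over every tested compound plus 3 SD, cut at about 30% in these data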;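 note: 0% = plate median of compound wells and 100% = S159A mutant with DMSO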
Target sequence (Q8VD66 whole entry, looked up): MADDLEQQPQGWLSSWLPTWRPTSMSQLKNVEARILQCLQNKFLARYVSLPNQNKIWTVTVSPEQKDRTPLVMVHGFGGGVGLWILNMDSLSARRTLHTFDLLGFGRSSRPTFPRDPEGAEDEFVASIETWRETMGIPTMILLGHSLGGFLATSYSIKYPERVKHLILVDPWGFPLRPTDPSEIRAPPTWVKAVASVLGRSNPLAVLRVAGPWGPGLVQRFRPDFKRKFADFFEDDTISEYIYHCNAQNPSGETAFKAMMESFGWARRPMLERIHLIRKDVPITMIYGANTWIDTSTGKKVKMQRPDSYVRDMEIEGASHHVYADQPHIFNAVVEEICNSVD
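Assay system: mABHD4 protein; medium: HEPES pH 7.0, NaCl, Pluronic buffer; dosing: 8.92 µM, single dose; schedule: 45 min + 60 min at 25 °C; signal: FP readout, ex 525 nm / em 598 nm; read-out: normalized percent inhibition of probe labeling; repeats: single replicate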
TCR CD3 inh: inhibitors of human TCR-CD3 interaction; TAMRA-labeled TCR probe fluorescence, biochemical; inhibition, % at 9.4 µM; actives 0.37% (n = 360,000); in the data active = inhibition above about 19%;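 note: recombinant mutant TCR 2C K166C tagged with TAMRA read by polarization; 0% = receptor in buffer alone and 100% = receptor with positive control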
SIAE inh: human SIAE inhibition, primary screen | SIAE FP-Rh probe binding, fluorescence polarization | actives 0.69% (n = 370,000) | inhibition, % at 9.66 µM | AID 1053197;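 active = inhibition above a cutoff: mean of compounds within the control limits plus 3 SD of those, cut at about 17% in these data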;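 note: 0% = plate median of compound wells and 100% = probe without SIAE protein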
DDE Tn7 FP inh: inhibitors of Tn7 peptide binding to human fibrin DD(E) | actives 0.13% (n = 370,000) | inhibition, % at 8.3 µM | P02675 | AID 720508 | FP displacement of FITC-Tn7 peptide from fibrin DD(E); 0% = median of compound wells per plate;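 active = inhibition above the mean of compounds falling within the control limits plus 3 SD of them, cut at about 14% in these data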;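 note: 0% = plate median of compound wells and 100% = 10 µM Aha-Tn7 peptide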
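Test system: human clot-derived fibrin DD(E) complex / Quantity: 2 µM final DD(E) protein / Incubation: 10 min plus 3 h, room temperature / Measured by: fluorescence polarization / Benchmarks: high control of 10 µM Aha-Tn7 peptide / Replicates: singlicate testing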
HTRA1 inh conf: confirmation of human HTRA1 inhibitors | shares compounds with HTRA1 inh | actives 66% (n = 1,600) | inhibition, % at 5.96 µM | recombinant HTRA1, FP-rhodamine activity-based probe, fluorescence polarization;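 active = mean inhibition over three repeats above a set limit taken from the earlier primary screen, cut at about 37% in these data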;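 note: 0% = HTRA1 with DMSO and 100% = wells lacking HTRA1; inhibitors block probe binding so polarization drops and inhibition rises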
mABHD4 conf: confirmation of mouse ABHD4 inhibitors; purified mABHD4, FP-Rh probe fluorescence polarization; actives 55% (n = 1,800); inhibition, % at 8.92 µM; AID 720658; shares compounds with ABHD4 inh;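 active = mean inhibition across replicates above the hit cutoff set in the primary screen, cut at about 30% in these data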;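 note: 0% = wild-type ABHD4 with DMSO and 100% = catalytically dead S159A mutant with DMSO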
An asterisk follows results filed as active.

For Nc1[nH]n2c(=O)cc(-c3ccccc3)nc2c1N=Nc1ccccc1 the results were Tn6 DDE FP -6, HTRA1 inh 6, ABHD4 inh 8, TCR CD3 inh -8, SIAE inh -1 and DDE Tn7 FP inh 5.
`O=C1C=CC(=O)N1c1ccc2ccccc2c1` gave Tn6 DDE FP 2, HTRA1 inh -22, ABHD4 inh -5, TCR CD3 inh 6, SIAE inh -3 and DDE Tn7 FP inh -4.
`O=C(O)COc1ccccc1C(Nc1ccccn1)c1cc(Cl)c2cccnc2c1O` (stereo not drawn) gave Tn6 DDE FP 2, HTRA1 inh 74*, ABHD4 inh 33*, TCR CD3 inh 5, SIAE inh 12, DDE Tn7 FP inh 0, HTRA1 inh conf 84* and mABHD4 conf 24.
Screening COc1ccc(CCn2c(O)cc3nn(-c4nc5ccccc5s4)c(=O)c-3c2C)cc1 returned Tn6 DDE FP -11, HTRA1 inh 42*, ABHD4 inh 37*, TCR CD3 inh 1, SIAE inh 2, DDE Tn7 FP inh -1, HTRA1 inh conf 88* and mABHD4 conf 17.
`CCOC(=O)Cc1nc(N2CCN(C(=O)C3CCCO3)CC2)c2c(C)c(C(=O)OCC)sc2n1` (stereo not drawn) gave Tn6 DDE FP 4, ABHD4 inh 1, SIAE inh -2 and DDE Tn7 FP inh 4.
`Cc1cccc(C)c1N=Nc1c(C)cc(O)cc1C` gave Tn6 DDE FP 3, HTRA1 inh 47*, ABHD4 inh 32*, TCR CD3 inh 3, SIAE inh 11, DDE Tn7 FP inh -12, HTRA1 inh conf 50* and mABHD4 conf 39*.
For S=C1NC2(CCCCC2)NN1c1ccccc1 the results were Tn6 DDE FP 4, HTRA1 inh 1, ABHD4 inh 7, TCR CD3 inh 2, SIAE inh 4 and DDE Tn7 FP inh 2.
COC(=O)[C@]12C[C@H](CC(=O)NCC34CC5CC(CC(C5)C3)C4)C(=O)N(CCC3=CCCCC3)C1=C[C@H](C1CCCC1)O[C@@H]2C was read as Tn6 DDE FP 0, ABHD4 inh 4, SIAE inh 1 and DDE Tn7 FP inh 3.
For Cc1cc(C)c(C)c(N=Nc2nc3ccccc3n2C)c1C the results were Tn6 DDE FP 3, HTRA1 inh 37*, ABHD4 inh 40*, TCR CD3 inh 5, SIAE inh 9, DDE Tn7 FP inh -3, HTRA1 inh conf 43* and mABHD4 conf 55*.
`O=C(O)Cc1c[nH]c2ccccc12` gave Tn6 DDE FP 1, HTRA1 inh 3, ABHD4 inh 1, TCR CD3 inh 1, SIAE inh -1 and DDE Tn7 FP inh 0.
CCCCCCCCCCCCCCCCn1cc[n+](C)c1 was read as Tn6 DDE FP -3, HTRA1 inh 66*, ABHD4 inh 44*, TCR CD3 inh -4, SIAE inh -1, DDE Tn7 FP inh -2, HTRA1 inh conf 81* and mABHD4 conf 51*.
Screening O=C1C(NS(=O)(=O)c2ccccc2)=C(N2CCN(c3ccc(F)cc3)CC2)C(=O)c2ccccc21 returned Tn6 DDE FP 5, HTRA1 inh 48*, ABHD4 inh 53*, TCR CD3 inh -6, SIAE inh 2, DDE Tn7 FP inh 5, HTRA1 inh conf 63* and mABHD4 conf 63*.
`Cc1cccc(C(=O)Nc2c(-c3ccccc3)nc3ncccn23)c1` gave Tn6 DDE FP 1, ABHD4 inh -1, SIAE inh -6 and DDE Tn7 FP inh 3.
`Nc1ccc(NC(=O)c2ccccc2)c2c1C(=O)c1ccccc1C2=O` gave Tn6 DDE FP -3, HTRA1 inh 10, ABHD4 inh 13, TCR CD3 inh -1, SIAE inh 3 and DDE Tn7 FP inh 0.
For c1ccc(-c2c[nH]c3cccc(-c4cc5ccccc5o4)c23)cc1 the results were Tn6 DDE FP 3, ABHD4 inh 3, SIAE inh -3 and DDE Tn7 FP inh 0.
Screening c1cc2c3c(cccc3c1)NN=N2 returned Tn6 DDE FP -6, HTRA1 inh 37*, ABHD4 inh 33*, TCR CD3 inh -1, SIAE inh 8, DDE Tn7 FP inh -8, HTRA1 inh conf 33 and mABHD4 conf 27.
COc1cccc(CNc2nc(NCc3ccccc3)nc3ccsc23)c1 was read as Tn6 DDE FP 2, ABHD4 inh 28, TCR CD3 inh -4, SIAE inh 12 and DDE Tn7 FP inh -8.
Cc1ccc(C2=C(O)C(=O)C(c3ccc(C)cc3)=C(O)C2=O)cc1 was read as Tn6 DDE FP 0, HTRA1 inh 85*, ABHD4 inh 46*, TCR CD3 inh 8, SIAE inh 17, DDE Tn7 FP inh 9, HTRA1 inh conf 98* and mABHD4 conf 60*.
Screening COc1cc(/C=N/Nc2ccc(S(N)(=O)=O)cc2[N+](=O)[O-])cc(OC)c1O returned Tn6 DDE FP -11, HTRA1 inh 32, ABHD4 inh 15, TCR CD3 inh -1, SIAE inh -4 and DDE Tn7 FP inh 6.
CC(Nc1cccc2ccccc12)C(=O)N/N=C/c1ccccn1 (stereo not drawn) was read as Tn6 DDE FP 3, HTRA1 inh 46*, ABHD4 inh 48*, TCR CD3 inh -5, SIAE inh 9, DDE Tn7 FP inh 1, HTRA1 inh conf 5 and mABHD4 conf 16.
`O=C(Nc1ccc(Cl)c(Cl)c1)C1CCCN1S(=O)(=O)c1cccc2cccnc12` (stereo not drawn) gave Tn6 DDE FP -5, ABHD4 inh -18, SIAE inh 8 and DDE Tn7 FP inh -2.
For COC(=O)c1ccccc1NCc1cc(=O)oc2cc(O)c(O)cc12 the results were Tn6 DDE FP 1, HTRA1 inh 65*, ABHD4 inh 40*, TCR CD3 inh 15, SIAE inh 5, DDE Tn7 FP inh 4, HTRA1 inh conf 46* and mABHD4 conf 31*.
`Cc1ccc2c(c1)c1ccc3c(c1n2C)C(=O)C=CC3=O` gave Tn6 DDE FP -5, HTRA1 inh 40*, ABHD4 inh 68*, TCR CD3 inh 0, SIAE inh -9, DDE Tn7 FP inh -7, HTRA1 inh conf 62* and mABHD4 conf 85*.
